The values that follow come from ChEMBL document CHEMBL4428077, “Synthesis and Biological Evaluation of N-((1-(4-(Sulfonyl)piperazin-1-yl)cycloalkyl)methyl)benzamide Inhibitors of Glycine Transporter-1” (J Med Chem, 2016).

Data set [1] in a line: Drug level in cynomolgus monkey CSF at 10 mg/kg, po measured at 0.5 hr post dose by LC-MS/MS analysis. Type of data set: ADME, organism-based, Macaca fascicularis, Cerebrospinal fluid. The conditions noted are these: read-out: Drug uptake. The essentials: (§1)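 Cynomolgus monkeys (n = 3/group) fitted with subcutaneous CSF ports were dosed orally at 0.4−15.7 μmol/kg in 5% Solutol plus 20% Captisol in 25 mM PBS, pH 2. CSF (about 0.30 mL) and blood were sampled predose and at 0.5, 1, 2, 3, 4, 8, 12 and 24 h. Quantitation limit 1.0 ng/mL; mean ± SD.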

The nature of data set [2]: Drug level in cynomolgus monkey CSF at 10 mg/kg, po measured at 4 hrs post dose by LC-MS/MS analysis. The data set is classed as ADME, organism-based, Macaca fascicularis, Cerebrospinal fluid. The note with it: read-out: Drug uptake. The essentials: as §1
A short description of data set [3]: Drug level in Sprague-Dawley rat brain at 3 mg/kg, po measured 2 hrs post dose by LC-MS/MS analysis. The data set is classed as ADME, organism-based. The conditions noted are these: read-out: Drug uptake. The essentials: (§2)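 Drug-naive Sprague−Dawley rats (n = 4−5/group) were dosed orally once in 5% Solutol plus 20% Captisol in 25 mM PBS, pH 2, and euthanized 2 h later by CO₂. CSF was drawn from the cisterna magna. Drug was measured in CSF, brain and plasma; data as mean ± SEM.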

Data set [4] in a line: Drug level in Sprague-Dawley rat CSF at 0.3 mg/kg, po measured 2 hrs post dose by LC-MS/MS analysis. The conditions noted are these: read-out: Drug uptake. Type of data set: ADME, organism-based, Cerebrospinal fluid. The essentials: as §2
Data set [5] is described as follows: Thermodynamic solubility in pH 7.4 PBS by shake flask method. The data set is classed as physicochemical. The conditions noted are these: read-out: Therm_solubility. The essentials:
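Thermodynamic shake-flask solubility in PBS, pH 7.4.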

Data set [6] in a line: Drug level in Sprague-Dawley rat brain at 0.3 mg/kg, po measured 2 hrs post dose by LC-MS/MS analysis. Type of data set: ADME, organism-based. The conditions noted are these: read-out: Drug uptake. The procedure, abridged: as §2
The nature of data set [7]: Drug level in Sprague-Dawley rat brain at 10 mg/kg, po measured 2 hrs post dose by LC-MS/MS analysis. The note with it: read-out: Drug uptake. The data set is classed as ADME, organism-based. The essentials:
as §2

The test system of data set [8] is Rattus norvegicus. Put plainly: In vivo inhibition of glycine transporter-1 in Sprague-Dawley rat assessed as CSF glycine level at 0.3 mg/kg, po measured 2 hrs post dose by LC-MS/MS analysis relative to control. The data set is classed as functional. Also on record: scale not given: the % may be the effect or the level left. The procedure, abridged:
(§3)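 Drug-naive adult male Sprague-Dawley rats, n = 4-5 per group, given a single oral dose of 0.4, 1.5, 4.7 or 15.7 μmol/kg. Vehicle was 5% Solutol + 10% Captisol in 25 mM PBS, pH 2. At 2 h, rats were killed by CO₂. CSF (50-100 μL) was taken from the cisterna magna, and brain and plasma were also collected. Glycine was measured by LC-MS/MS against a deuterated-glycine internal standard. Results given as % vehicle control (vehicle 30 min post-dose), mean ± SEM. Two-way ANOVA with Tukey test.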

Data set [9] in a line: Drug level in Sprague-Dawley rat plasma at 0.3 mg/kg, po measured 2 hrs post dose by LC-MS/MS analysis. The data set is classed as ADME, organism-based. The procedure, abridged:
as §2

The nature of data set [10]: Drug level in Sprague-Dawley rat plasma at 1 mg/kg, po measured 2 hrs post dose by LC-MS/MS analysis. Type of data set: ADME, organism-based. The essentials: as §2
Data set [11] in a line: Metabolic stability in human liver microsomes assessed as parent compound remaining at 3 uM incubated for 15 mins by LC-MS analysis. The data set is classed as ADME, Microsome. The essentials:
(§4)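 Liver microsomes incubated with compound at 3 μM for 15 min. Parent compound remaining was quantified by LC-MS.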

Data set [12] is described as follows: Drug level in Sprague-Dawley rat CSF at 3 mg/kg, po measured 2 hrs post dose by LC-MS/MS analysis. Type of data set: ADME, organism-based, Cerebrospinal fluid. The conditions noted are these: read-out: Drug uptake. The procedure, abridged:
as §2

The nature of data set [13]: Drug level in Sprague-Dawley rat CSF at 1 mg/kg, po measured 2 hrs post dose by LC-MS/MS analysis. Type of data set: ADME, organism-based, Cerebrospinal fluid. The note with it: read-out: Drug uptake. The procedure, abridged:
as §2

The nature of data set [14]: Drug level in Sprague-Dawley rat brain at 1 mg/kg, po measured 2 hrs post dose by LC-MS/MS analysis. The note with it: read-out: Drug uptake. The data set is classed as ADME, organism-based. The procedure, abridged:
as §2

Data set [15] relates to Rattus norvegicus. As to the kind of experiment: In vivo inhibition of glycine transporter-1 in Sprague-Dawley rat assessed as CSF glycine level at 3 mg/kg, po measured 2 hrs post dose by LC-MS/MS analysis relative to control. The data set is classed as functional. Also on record: scale not given: the % may be the effect or the level left. The procedure, abridged: as §3

Data set [16] can be described thus: Drug level in Sprague-Dawley rat CSF at 10 mg/kg, po measured 2 hrs post dose by LC-MS/MS analysis. Type of data set: ADME, organism-based, Cerebrospinal fluid. The note with it: read-out: Drug uptake. The procedure, abridged:
as §2

The target in data set [17] is T1, Sodium- and chloride-dependent glycine transporter 1 (Homo sapiens, UniProt P48067).
T1 sequence (P48067 whole entry): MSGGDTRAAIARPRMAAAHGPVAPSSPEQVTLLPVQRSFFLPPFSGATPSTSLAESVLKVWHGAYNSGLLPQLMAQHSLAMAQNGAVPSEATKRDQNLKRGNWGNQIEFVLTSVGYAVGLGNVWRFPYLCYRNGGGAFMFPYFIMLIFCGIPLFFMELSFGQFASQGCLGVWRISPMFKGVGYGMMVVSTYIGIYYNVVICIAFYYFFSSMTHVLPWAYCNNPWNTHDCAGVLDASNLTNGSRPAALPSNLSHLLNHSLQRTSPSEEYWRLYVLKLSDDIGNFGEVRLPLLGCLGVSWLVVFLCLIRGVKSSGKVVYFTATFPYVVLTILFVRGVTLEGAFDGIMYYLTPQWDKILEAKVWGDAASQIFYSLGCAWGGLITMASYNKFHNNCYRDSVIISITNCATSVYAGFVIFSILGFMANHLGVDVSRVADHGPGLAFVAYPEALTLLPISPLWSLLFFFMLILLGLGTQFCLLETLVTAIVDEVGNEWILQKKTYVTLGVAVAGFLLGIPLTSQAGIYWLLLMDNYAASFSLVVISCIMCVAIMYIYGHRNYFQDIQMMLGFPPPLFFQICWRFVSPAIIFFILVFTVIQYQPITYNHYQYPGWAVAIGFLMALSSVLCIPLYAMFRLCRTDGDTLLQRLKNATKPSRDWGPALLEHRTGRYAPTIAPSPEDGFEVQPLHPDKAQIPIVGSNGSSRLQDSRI
As to the kind of experiment: Inhibition of glycine transporter-1B in human JAR cells assessed as reduction in [14C]glycine uptake preincubated for 10 mins followed by [14C]glycine addition measured after 3 hrs by scintillation proximity assay. The data set is classed as cell-based. The essentials: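 Whole-cell SPA in JAR cells, which endogenously express hGlyT-1b. Cells (50,000 per well) were attached overnight in RPMI/10% FBS at 37 °C, 5% CO₂. [¹⁴C]glycine was then added and incubated 3 h at 37 °C. The assay window was set with unlabeled glycine. A reference standard ran on each plate. IC₅₀ values are means of n ≥ 2.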

Data set [18] has as its system Rattus norvegicus. Put plainly: In vivo inhibition of glycine transporter-1 in Sprague-Dawley rat assessed as CSF glycine level at 10 mg/kg, po measured 2 hrs post dose by LC-MS/MS analysis relative to control. Type of data set: functional. Also on record: scale not given: the % may be the effect or the level left. The procedure, abridged:
as §3

Data set [19] has as its system Rattus norvegicus. Put plainly: In vivo inhibition of glycine transporter-1 in Sprague-Dawley rat assessed as CSF glycine level at 1 mg/kg, po measured 2 hrs post dose by LC-MS/MS analysis relative to control. Type of data set: functional. Also on record: scale not given: the % may be the effect or the level left. The essentials: as §3
The nature of data set [20]: Drug level in Sprague-Dawley rat plasma at 10 mg/kg, po measured 2 hrs post dose by LC-MS/MS analysis. Type of data set: ADME, organism-based. The essentials: as §2
The nature of data set [21]: Drug level in Sprague-Dawley rat plasma at 3 mg/kg, po measured 2 hrs post dose by LC-MS/MS analysis. The data set is classed as ADME, organism-based. The procedure, abridged:
as §2

A short description of data set [22]: Metabolic stability in rat liver microsomes assessed as parent compound remaining at 3 uM incubated for 15 mins by LC-MS analysis. The data set is classed as ADME, Microsome. The conditions noted are these: liver microsomes, read-out: Stability. The procedure, abridged: as §4
For orientation: Microsomes from liver hold many membrane-bound enzymes, among them those of drug oxidation.

In data set [23] the test system is Rattus norvegicus. As to the kind of experiment: In vivo inhibition of glycine transporter-1 in po dosed Sprague-Dawley rat assessed as increase in CSF glycine level measured 2 hrs post dose by LC-MS/MS analysis. The data set is classed as functional. The procedure, abridged:
as §3

Structures are written as SMILES. pIC50: −log10 of the molar value.

Broadly, the pIC50 is −log10 of the IC50, conventionally taken in molar units. Turning to `CC(NC(=O)c1ccc(C(F)(F)F)cc1Cl)C1(N2CCN(S(=O)(=O)c3cn(C)nn3)CC2)CCC(F)(F)CC1.Cl` (single isomer, unassigned; (+)), the concentration at 0.5 h in [1] was 1.8 ng/mL. Also, the concentration at 4 h in [2] was found to be 8.4 ng/mL. Further, the concentration at 2 h in [3] is 12.5 nM; in data set [4], below 1 ng/mL; in data set [6] it was 3.2 nM; in data set [7] it was 32.2 nM; in data set [9], 3.2 nM; in data set [10], 11.4 nM. Further, the concentration at 2 h is 0.5 nM in [12]; 0.1 nM in [13]; 3.6 nM in data set [14]; 1.7 nM in [16]; 318 nM in [20]; 52.2 nM in data set [21]. The solubility thermodynamic in data set [5] came to 22.2 µM. Also, the Activity is recorded as 100.4% in data set [8], 160.5% in data set [15], 326.4% in [18] and 119.3% in data set [19]. For the same compound, in [11] (microsomes, 0.25 h, 3 µM), the Stability worked out at 74%. In addition, the negative logarithm of the IC50 (pIC50) in [17] is 8.97. Also, the remaining at 0.25 h, 3 µM in data set [22] stood at 76%.
For the compound `Cl.Cn1cc(S(=O)(=O)N2CCN(C3(CNC(=O)c4ccc(C(F)(F)F)cc4Cl)CCC(F)(F)CC3)CC2)nn1`, the concentration at 2 h in data set [3] was found to be 39.2 nM; in [4] it was 2.7 nM; in data set [6], 7.5 nM; in [7] it was 64.9 nM; in [9], 18 nM; in data set [10], 76.9 nM. Moreover, the concentration at 2 h in data set [12] amounted to 4 nM; in data set [13], 3.7 nM; in [14], 13.1 nM; in [16] it was 7.5 nM; in data set [20] it was 432 nM; in [21] it was 204 nM. For the same compound, in data set [5], the solubility thermodynamic is 9.9 µM. Besides, the Activity was found to be 106.6% in data set [8], 251.8% in data set [15], 306.4% in data set [18] and 166% in data set [19]. The remaining at 0.25 h, 3 µM is 60% in data set [11] (liver microsomes, read-out: Stability) and 85% in data set [22]. The pIC50 in data set [17] was 9.17. In addition, the ED200 in data set [23] lay within 1.6 to 4.8 µmol/kg.
